Data on 17 compounds can be found in ChEMBL document CHEMBL1765003, “Discovery of (1S,2R,3R)-2,3-dimethyl-2-phenyl-1-sulfamidocyclopropanecarboxylates: novel and highly selective aggrecanase inhibitors” (J Med Chem, 2011).

Broadly, the IC50 is the midpoint of a concentration-inhibition curve.

In assay [1] the target is Matrix metalloproteinase-14 (Homo sapiens, UniProt P50281). As to the kind of experiment: Inhibition of human recombinant MMP14 after 60 mins by fluorescence plate reader. The essentials:
(§1)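 Recombinant human enzyme at 20 ng/mL with 10 μM MOCAc-Lys-Pro-Leu-Gly-Leu-A2pr(Dnp)-Ala-Arg-NH₂, in 100 mM Tris-HCl pH 7.5, 150 mM NaCl, 10 mM CaCl₂, 0.05% Brij-35. Enzyme pretreated with inhibitor for 15 min at 25 °C, then substrate added. Fluorescence (ex 325, em 405 nm) read at 60 min. IC50 taken from three points in the linear range; mean of ≥2 determinations.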

In another assay the target is T1, Interstitial collagenase (Homo sapiens, UniProt P03956).
T1 sequence (P03956 whole entry): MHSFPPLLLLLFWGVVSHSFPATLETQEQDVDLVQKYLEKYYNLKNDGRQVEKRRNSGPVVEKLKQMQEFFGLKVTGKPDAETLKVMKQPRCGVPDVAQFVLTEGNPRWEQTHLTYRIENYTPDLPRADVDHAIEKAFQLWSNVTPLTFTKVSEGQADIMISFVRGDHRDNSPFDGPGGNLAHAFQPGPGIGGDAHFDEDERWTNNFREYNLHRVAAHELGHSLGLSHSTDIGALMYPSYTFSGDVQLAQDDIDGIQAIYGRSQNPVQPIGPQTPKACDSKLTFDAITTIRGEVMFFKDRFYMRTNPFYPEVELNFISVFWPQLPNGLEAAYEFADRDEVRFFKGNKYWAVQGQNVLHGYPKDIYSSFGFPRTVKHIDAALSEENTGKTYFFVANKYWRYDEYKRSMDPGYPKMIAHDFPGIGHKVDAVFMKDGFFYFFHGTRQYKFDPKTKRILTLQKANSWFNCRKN
As to the kind of experiment: Inhibition of human recombinant MMP1 after 60 mins by fluorescence plate reader. In outline: as §1

The target of assay [2] is T2, A disintegrin and metalloproteinase with thrombospondin motifs 5 (Homo sapiens, UniProt Q9UNA0).
T2 sequence (Q9UNA0 whole entry): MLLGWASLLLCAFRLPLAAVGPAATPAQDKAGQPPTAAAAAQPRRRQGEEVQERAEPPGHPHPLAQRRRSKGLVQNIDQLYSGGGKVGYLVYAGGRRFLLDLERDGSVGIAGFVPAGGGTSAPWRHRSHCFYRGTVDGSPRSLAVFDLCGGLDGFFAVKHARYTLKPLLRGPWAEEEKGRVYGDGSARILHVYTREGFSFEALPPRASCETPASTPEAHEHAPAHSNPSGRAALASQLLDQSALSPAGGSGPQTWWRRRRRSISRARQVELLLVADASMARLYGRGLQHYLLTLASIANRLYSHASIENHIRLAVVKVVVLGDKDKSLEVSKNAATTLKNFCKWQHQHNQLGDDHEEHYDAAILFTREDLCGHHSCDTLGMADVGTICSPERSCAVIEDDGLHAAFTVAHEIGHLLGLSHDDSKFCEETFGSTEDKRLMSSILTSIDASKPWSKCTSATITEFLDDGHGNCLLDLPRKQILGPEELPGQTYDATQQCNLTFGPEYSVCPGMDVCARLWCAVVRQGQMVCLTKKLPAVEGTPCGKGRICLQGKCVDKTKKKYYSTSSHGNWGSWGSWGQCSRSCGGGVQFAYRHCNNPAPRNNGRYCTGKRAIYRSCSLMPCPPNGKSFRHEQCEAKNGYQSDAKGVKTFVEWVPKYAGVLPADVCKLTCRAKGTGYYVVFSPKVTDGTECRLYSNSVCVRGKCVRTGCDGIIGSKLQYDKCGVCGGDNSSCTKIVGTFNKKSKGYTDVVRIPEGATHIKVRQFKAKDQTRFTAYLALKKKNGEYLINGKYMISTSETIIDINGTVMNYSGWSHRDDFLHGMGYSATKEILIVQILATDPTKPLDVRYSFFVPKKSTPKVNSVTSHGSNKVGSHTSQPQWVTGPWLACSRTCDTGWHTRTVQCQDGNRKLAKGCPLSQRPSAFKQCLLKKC
As to the kind of experiment: Inhibition of human recombinant aggrecanase 2 after 150 mins by fluorescence plate reader.

Assay [3] concerns the target Disintegrin and metalloproteinase domain-containing protein 17 (Homo sapiens, UniProt P78536). Nature of the assay: Inhibition of human recombinant TACE after 60 mins by fluorescence plate reader. In outline:
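rh-TACE at 80 ng/mL with 10 μM MCA-Pro-Leu-Ala-Gln-Ala-Val-Dpa-Arg-Ser-Ser-Ser-Arg-NH₂, in 100 mM Tris-HCl pH 7.5, 150 mM NaCl, 10 mM CaCl₂, 0.05% Brij-35. Inhibitor preincubated for 15 min at 25 °C. Fluorescence (ex 325/em 405 nm) read at 60 min. IC50 from three linear-range points; mean of ≥2.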

Sequence of Disintegrin and metalloproteinase domain-containing protein 17 (P78536 whole entry, the tested form may be a part): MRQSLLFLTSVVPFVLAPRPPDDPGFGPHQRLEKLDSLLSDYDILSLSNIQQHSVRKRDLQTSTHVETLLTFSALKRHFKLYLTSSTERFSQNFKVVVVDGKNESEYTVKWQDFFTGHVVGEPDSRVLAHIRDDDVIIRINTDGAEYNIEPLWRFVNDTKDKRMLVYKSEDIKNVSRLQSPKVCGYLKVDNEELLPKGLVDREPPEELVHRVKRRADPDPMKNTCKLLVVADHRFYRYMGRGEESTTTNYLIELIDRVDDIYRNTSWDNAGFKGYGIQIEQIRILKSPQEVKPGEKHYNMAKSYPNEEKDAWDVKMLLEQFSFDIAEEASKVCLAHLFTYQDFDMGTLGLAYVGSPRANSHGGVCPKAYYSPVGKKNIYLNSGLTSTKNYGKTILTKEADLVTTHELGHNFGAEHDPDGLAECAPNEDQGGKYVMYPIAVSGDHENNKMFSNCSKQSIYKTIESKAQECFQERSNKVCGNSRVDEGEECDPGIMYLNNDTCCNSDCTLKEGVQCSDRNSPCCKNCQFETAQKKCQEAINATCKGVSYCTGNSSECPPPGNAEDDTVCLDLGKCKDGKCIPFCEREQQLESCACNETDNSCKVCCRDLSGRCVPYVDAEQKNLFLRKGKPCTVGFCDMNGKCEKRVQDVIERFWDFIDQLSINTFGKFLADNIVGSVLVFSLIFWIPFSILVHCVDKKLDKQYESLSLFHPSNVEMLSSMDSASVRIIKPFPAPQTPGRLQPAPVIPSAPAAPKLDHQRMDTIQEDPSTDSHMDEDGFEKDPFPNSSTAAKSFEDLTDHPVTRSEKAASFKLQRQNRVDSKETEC

Take `C[C@@H]1[C@H](c2ccccc2)[C@]1(NS(=O)(=O)N1CC=C(c2ccc(Cl)cc2)CC1)C(=O)O`: the IC50 in assay [1] was 0.3 µM; on Interstitial collagenase, above 10 µM; in assay [2], 0.062 µM; in assay [3] it was above 10 µM.
With `C[C@@H]1[C@H](c2ccccc2)[C@]1(NS(=O)(=O)N1CCN(c2ccc(Cl)cc2)C(CO)C1)C(=O)O` (mixture of isomers), the IC50 was 6.1 µM in assay [1] and 0.23 µM in assay [2].
Consider `C[C@@H]1[C@H](c2ccccc2)[C@]1(NS(=O)(=O)N1CCc2c(nn3cc(F)ccc23)C1)C(=O)O`, for which the IC50 was 0.14 µM in assay [1], 4.2 µM on Interstitial collagenase, 0.0086 µM in assay [2] and above 10 µM in assay [3].
As for `Cc1cc(S(=O)(=O)N[C@@]2(C(=O)O)[C@H](C)[C@@H]2c2ccccc2)sc1-n1cc(Cl)cn1`, in assay [2], the IC50 was above 1 µM.
For `C[C@@H]1[C@H](c2ccccc2)[C@]1(NS(=O)(=O)c1cc2nc3cc(Cl)ccn3c2s1)C(=O)O`, the IC50 was 0.1 µM in assay [1], 1.5 µM on Interstitial collagenase, 0.023 µM in assay [2] and above 10 µM in assay [3].
In the same order, the values of `C[C@@H]1[C@H](c2ccccc2)[C@]1(NS(=O)(=O)N1CCN(c2ccc(Cl)cc2)CC1)C(=O)O` are 0.45 µM, above 10 µM, 0.087 µM and above 10 µM.
On to `C[C@@H]1[C@H](c2ccccc2)[C@]1(NS(=O)(=O)N1CCn2c(cc3cc(Cl)sc32)C1)C(=O)O`, for which the IC50 was 2.3 µM in assay [1], above 10 µM on Interstitial collagenase, 0.11 µM in assay [2] and above 10 µM in assay [3].
Regarding `C[C@@H]1[C@H](c2ccccc2)[C@]1(NS(=O)(=O)c1cc2[nH]c3cc(Cl)ccc3c2s1)C(=O)O`, the IC50 in assay [1] is 0.017 µM; on Interstitial collagenase, 1 µM; in assay [2], 0.0029 µM; in assay [3] it was 3.8 µM.
In the same order, the values of `C[C@@H]1[C@H](c2ccccc2)[C@]1(NS(=O)(=O)c1cc2[nH]c3cc(F)ccc3c2s1)C(=O)O` are 0.008 µM, 0.23 µM, 0.0083 µM and 1.1 µM.
For the compound `C[C@@H]1CN(S(=O)(=O)N[C@@]2(C(=O)O)[C@H](C)[C@@H]2c2ccccc2)CCN1c1ccc(C2CC2)cc1`, the figures for the IC50 (in assay [1]; at Interstitial collagenase; in assay [2]) were 1.4 µM, above 10 µM and 0.27 µM, respectively.
On to `Cc1ccc2c(c1)nc1n2CCN(S(=O)(=O)N[C@@]2(C(=O)O)[C@H](C)[C@@H]2c2ccccc2)C1`, for which the IC50 in assay [1] was 0.9 µM; at Interstitial collagenase, above 10 µM; in assay [2], 0.32 µM; in assay [3], above 10 µM.
In the case of `C[C@@H]1[C@](C)(c2ccccc2)[C@]1(NS(=O)(=O)N1CCc2c(nn3cc(F)ccc23)C1)C(=O)O`, the IC50 in assay [1] was 2.1 µM; at Interstitial collagenase it was above 10 µM; in assay [2], 0.01 µM; in assay [3] it was above 10 µM.
For `C[C@@H]1CN(S(=O)(=O)N[C@@]2(C(=O)O)[C@H](C)[C@@H]2c2ccccc2)CCN1c1ccc(F)cc1`, the IC50 in assay [1] is above 10 µM; on Interstitial collagenase, above 10 µM; in assay [2], 0.18 µM; in assay [3], above 10 µM.
As to `COCc1cc(N2CCN(S(=O)(=O)N[C@@]3(C(=O)O)[C@H](C)[C@@H]3c3ccccc3)C[C@H]2C)no1`, the IC50 is 1.4 µM in assay [1], above 10 µM at Interstitial collagenase, 0.067 µM in assay [2] and above 10 µM in assay [3].
With `C[C@@H]1[C@H](c2ccccc2)[C@]1(NS(=O)(=O)N1CCN(c2ccc(Cl)cc2)C(C)(C)C1)C(=O)O`, the IC50 in assay [1] was 2.9 µM; in assay [2], 0.33 µM.
In the case of `C[C@@H]1[C@H](c2ccccc2)[C@]1(NS(=O)(=O)c1ccc(-c2ccc(Cl)cc2)s1)C(=O)O`, the IC50 was 0.019 µM in assay [1], 4 µM on Interstitial collagenase and 2.7 µM in assay [3].
In the case of `CCC1CN(S(=O)(=O)N[C@@]2(C(=O)O)[C@H](C)[C@@H]2c2ccccc2)CCN1c1ccc(Cl)cc1` (mixture of isomers), the IC50 is above 10 µM in assay [1] and 0.41 µM in assay [2].
